Test results published in ChEMBL document CHEMBL1955811, “Inhibition of colony-stimulating-factor-1 signaling in vivo with the orally bioavailable cFMS kinase inhibitor GW2580” (Proc Natl Acad Sci U S A, 2005).
Active and inactive are the calls of the source. No cut-off for these calls is given here.

Columns and labels:
[1] = species: Rattus norvegicus; test: Inhibition of PTH-induced Wistar rat calvarial bone degradation assessed as reduction in DPPD level in media at 0.1 uM after 48 hrs; assay type: functional
In short: (§1)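 Rat calvaria incubated with PTH plus compound for two consecutive 48-h periods. Medium from the second period assayed for deoxypyridinoline crosslinks (DPPD).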

[2] = tested on: Osteoclast; test: Inhibition of human osteoclast degradation of bone assessed as bone slice resorbed at 10 uM after 3 days by immunocytochemistry (reference value: 26.6 +/- 4.7 %); assay type: functional; details: 72 h
[3] = molecular target: Protein kinase C alpha type (Homo sapiens, UniProt P17252); test: Inhibition of human PKCa catalytic domain after by scintillation counting
In short: (§2)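 Catalytic domains of the human kinases were expressed, isolated and assayed with ATP and the appropriate substrate. Compound was tested as a 10- to 12-point dose-response up to a maximal 20 μM.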

[4] = tested on: Osteoclast; test: Inhibition of human osteoclast degradation of bone assessed as bone slice resorbed at 1 uM after 3 days by immunocytochemistry (reference value: 26.6 +/- 4.7 %); assay type: functional; details: 72 h
[5] = tested on: Monocyte; test: Inhibition of GMCSF-stimulated growth of freshly isolated human monocytes at 1 uM preincubated for 30 mins before inducer addition measured after 5 days by WST-1 method; assay type: functional; details: read-out: GI
[6] = tested on: HFF; test: Growth inhibition of serum-stimulated HFF after 3 days by spectrophotometry; assay type: cell-based; details: Homo sapiens, 72 h
In short: (§3)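 Cells cultured so that added serum or growth factor gave linear growth. Compound tested as a 10- to 12-point dose-response with a top concentration of 20 μM.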

[7] = species: Rattus norvegicus; test: Inhibition of PTH-induced Wistar rat calvarial bone degradation assessed as reduction in DPPD level in media at 1 to 100 uM after 48 hrs; assay type: functional; in short: as §1
[8] = tested on: Mus musculus; test: Toxicity in mouse M-NFS-60 cells allografted CD-1 nude mouse assessed as effect on body weight at 20 to 80 mg/kg, po BID starting 1 hr before challenge for 4 days; assay type: organism-based; set-up: dose 20-80 mg/kg, route oral; details: in vivo
In short: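 Female CD-1 nude mice (22-26 g) received 1 × 10^7 M-NFS-60 cells in PBS i.p. Oral dosing b.i.d. in 0.5% HPMC/0.1% Tween 80 began 1 h before cell injection. Body weight was taken at kill on day 4.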

[9] = tested on: Osteoclast; test: Inhibition of human osteoclast degradation of bone assessed as bone slice resorbed at 3 uM after 3 days by immunocytochemistry (reference value: 26.6 +/- 4.7 %); assay type: functional; details: 72 h
[10] = tested on: HUVEC; test: Growth inhibition of VEGF-stimulated HUVEC after 3 days by spectrophotometry; assay type: cell-based; details: Homo sapiens, 72 h; in short: as §3
[11] = tested on: Monocyte; test: Growth inhibition of CSF-1-stimulated freshly isolated human monocytes after 3 days by spectrophotometry; assay type: functional, cell-based; details: 120 h, in the assay text read “after 5 days” for “after 3 days”; in short: as §3
[12] = tested on: NCI-N87; test: Growth inhibition of serum-stimulated human NCI-N87 cells after 3 days by spectrophotometry; assay type: functional, cell-based; details: NCI-N87, 72 h; in short: as §3
[13] = tested on: Macrophage; test: Effect on LPS-induced IL-6 production in CSF-1-stimulated human macrophages at 0.03906 to 20 uM preincubated for 30 mins before LPS stimulation measured after 20 hrs by ELISA; assay type: functional, cell-based
[14] = tested on: Osteoclast; test: Inhibition of human osteoclast degradation of bone assessed as reduction in actin ring formation per cm2 of bone at 1 uM after 3 days by immunocytochemistry (reference value: 1546 +/- 232 /cm2 of bone); assay type: functional
[15] = tested on: Osteoclast; test: Inhibition of human osteoclast degradation of bone assessed as reduction in actin ring formation per cm2 of bone at 10 uM […] by immunocytochemistry (reference value: 1546 +/- 232 /cm2 of bone)
[16] = tested on: Mus musculus; test: Inhibition of LPS-stimulated TNF production in CSF-1 primed mouse at 40 mg/kg, po administered 4.5 hr before LPS challenge and CSF-1 priming measured […] after LPS challenge; assay type: functional
[17] = tested on: NFS-60; test: Antitumor activity in mouse M-NFS-60 cells allografted in po dosed CD-1 nude mouse assessed as inhibition of tumor cell growth in peritoneal cavity compound starting 1 hr before challenge twice a day for 4 days measured after 4 days; assay type: functional, organism-based
In short: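 CD-1 nude female mice (22-26 g); 1 × 10^7 M-NFS-60 cells in PBS injected i.p. Oral dosing b.i.d. at 20 and 80 mg/kg as a suspension in 0.5% hydroxypropylmethylcellulose/0.1% Tween 80 (0.2 ml per mouse), starting 1 h before cell injection. Peritoneal cells recovered by cold PBS-heparin lavage on day 4 and counted by hemocytometer after crystal violet dilution. Mean ± SEM; Dunnett's test.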

[18] = Cmax in mouse at 20 mg/kg, po; assay type: ADME, organism-based; set-up: dose 20 mg/kg, route oral; details: in vivo
In short: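 Female mice given single oral doses (20 or 80 mg/kg) in 0.5% HPMC/0.1% Tween 80. Three mice killed with CO2 per time point; plasma extracted with isopropyl alcohol/acetonitrile, then vortexed, sonicated and centrifuged. Quantified by LC/MS (APCI positive mode, multiple-reaction monitoring) against a standard curve prepared in plasma.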

[19] = tested on: Mus musculus; test: Inhibition of thioglycolate-induced macrophage influx into peritoneal cavity in mouse at 20 to 80 mg/kg, po BID; assay type: functional, organism-based; details: TDE = time-dependent effect
In short: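 Female C3H/HEN mice (22-26 g) were dosed orally with compound suspended in 0.5% hydroxypropylmethylcellulose/0.1% Tween 80 (0.2 ml per mouse). Thioglycolate (1.5 ml) was injected i.p. on day 0. On day 4, the peritoneum was lavaged with 5 ml cold PBS containing 40 units/ml heparin, and cells were counted by hemocytometer in 0.1% crystal violet. Data are mean ± SEM; Dunnett's test.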

[20] = molecular target: [Pyruvate dehydrogenase (acetyl-transferring)] kinase isozyme 4, mitochondrial (Homo sapiens, UniProt Q16654); test: Inhibition of human His-tagged PDHK4 using biotin-YHGHSMSDPGVSYRRR-amide as substrate after 20 mins by scintillation proximity assay; in short: as §2
[21] = tested on: Mus musculus; test: Inhibition of LPS-stimulated TNF production in mouse at 40 mg/kg, po administered 4.5 hr before LPS challenge measured […] after LPS challenge; assay type: functional
[22] = tested on: Monocyte; test: Effect on LPS-induced PGE2 production in human monocytes at 0.03906 to 20 uM preincubated for 30 mins before LPS stimulation measured after 20 hrs by ELISA; assay type: functional, cell-based
[23] = tested on: Mus musculus; test: Inhibition of LPS-stimulated IL-6 production in mouse at 40 mg/kg, po administered 0.5 hr before LPS challenge measured […] after LPS challenge; assay type: functional
[24] = tested on: Peritoneal macrophage cell; test: Effect on LPS-induced TNF production in mouse intraperitoneal macrophages pretreated with CSF-1 at 0.03906 to 20 uM compound incubated for 30 mins before LPS stimulation measured after 20 hrs by ELISA; assay type: functional, cell-based
[25] = tested on: Osteoclast; test: Inhibition of human osteoclast attachment to plastic surface assessed cells per cm2 of plastic at 10 uM after 3 days by immunocytochemistry (reference value: 9723 +/- 1380 cells/cm2 of plastic); assay type: functional
In short: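 Human PBMCs from a healthy volunteer (5 × 10^5 cells in MEM/10% FCS) were seeded on plastic coverslips with RANKL and CSF-1 (30 ng/ml each) for 10 days, with medium changed every 3 days. Compound was added on day 10 (0.1% DMSO final). On day 13, total cells on the coverslips were counted by immunocytochemistry. Data are mean ± SEM.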

[Pyruvate dehydrogenase (acetyl-transferring)] kinase isozyme 4, mitochondrial, sequence (Q16654 whole entry): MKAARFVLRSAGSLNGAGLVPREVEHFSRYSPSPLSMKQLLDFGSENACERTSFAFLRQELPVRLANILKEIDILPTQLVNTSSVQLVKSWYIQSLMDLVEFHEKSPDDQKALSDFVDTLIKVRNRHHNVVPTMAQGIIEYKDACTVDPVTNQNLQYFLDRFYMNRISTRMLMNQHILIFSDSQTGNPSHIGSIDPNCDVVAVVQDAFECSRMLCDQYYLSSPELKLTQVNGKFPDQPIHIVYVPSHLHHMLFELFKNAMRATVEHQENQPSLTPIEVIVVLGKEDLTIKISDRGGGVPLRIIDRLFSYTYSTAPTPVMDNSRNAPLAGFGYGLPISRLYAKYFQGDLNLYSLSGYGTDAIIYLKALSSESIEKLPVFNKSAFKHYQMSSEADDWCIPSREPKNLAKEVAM

## COc1ccc(COc2ccc(Cc3cnc(N)nc3N)cc2OC)cc1 [GW632580X]
[1]
  inhibition: 80%
[2]
  bone resorption (%) at 10 µM: 1.2%
[3]
  IC50: > 13 µM
[4]
  bone resorption (%) at 1 µM: 3.3%
[5]
  inhibition of growth at 1 µM: 80%
[6]
  IC50: > 30 µM
[7]
  inhibition: Active
[8]
  Activity: Non-toxic
[9]
  bone resorption (%) at 3 µM: 1.5%
[10]
  IC50: 12 µM
[11]
  IC50: 0.47 µM
[12]
  IC50: > 30 µM
[13]
  Activity: inactive
[14]
  Activity: 479 /cm2
[15]
  Activity: 0 /cm2
[16]
  inhibition in vivo at 40 mg/kg: 58%
[17]
  growth inhibition (GI): Dose-dependent effect
[18]
  Cmax: 1400 nM
[19]
  inhibition: tde
[20]
  IC50: > 28 µM
[21]
  inhibition in vivo at 40 mg/kg: 42%
[22]
  Activity: inactive
[23]
  inhibition in vivo at 40 mg/kg: 20%
[24]
  Activity: inactive
[25]
  Activity: 2728 /cm2
